Compound activity from PubChem.
Compounds with a hit are over-represented: about 9.4% of the library has one in this group of screens.
Lmaj promast: reduces viability of Leishmania major promastigotes; resazurin fluorescence viability; inhibition, % at 10 µM; 200,000 tested, 9% active; AID 1063; in the data active = inhibition above about 50%;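 also: promastigotes grown with compound for 44 hours at 28 °C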
Beta cell apopt: blocks beta cell apoptosis | INS-1E cytokine-induced death, ATP luminescence, 48 h; percent of positive-control rescue, neutral wells zero | protection from apoptosis, % (concentration not given with the values) | 300,000 tested, 0.8% active | AID 435005;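 active = Every replicate reaches about 75%, or at least half do and their mean reaches it too, limit read from the data; inconclusive = At least half of replicates reach the limit but their mean does not; inactive = Under half of replicates reach the limit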;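 also: higher means more ATP so stronger rescue from cytokine killing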
Mdm2 MdmX PPI: disrupts the human Mdm2-MdmX interaction. inhibition, % at 8 µM. 330,000 tested, 3% active. SaOS-2 split-luciferase Mdm2/MdmX complementation, luminescence;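 active = inhibition of at least 50% at 8 µM in the primary screen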
Target sequence (O15151 whole entry, looked up): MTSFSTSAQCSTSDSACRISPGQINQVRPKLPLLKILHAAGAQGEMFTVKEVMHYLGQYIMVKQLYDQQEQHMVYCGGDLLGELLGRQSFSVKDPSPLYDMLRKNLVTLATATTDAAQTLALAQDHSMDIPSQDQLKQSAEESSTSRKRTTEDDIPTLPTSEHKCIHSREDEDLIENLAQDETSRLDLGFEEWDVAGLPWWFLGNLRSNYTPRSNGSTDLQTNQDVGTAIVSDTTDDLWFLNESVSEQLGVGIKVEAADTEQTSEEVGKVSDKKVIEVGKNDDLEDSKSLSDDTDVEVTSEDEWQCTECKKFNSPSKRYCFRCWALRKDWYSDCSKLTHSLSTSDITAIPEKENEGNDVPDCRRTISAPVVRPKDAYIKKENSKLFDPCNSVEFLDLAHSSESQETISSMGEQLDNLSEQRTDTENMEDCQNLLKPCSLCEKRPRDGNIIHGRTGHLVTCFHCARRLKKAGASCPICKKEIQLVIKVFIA
Target sequence (Q00987 whole entry, looked up): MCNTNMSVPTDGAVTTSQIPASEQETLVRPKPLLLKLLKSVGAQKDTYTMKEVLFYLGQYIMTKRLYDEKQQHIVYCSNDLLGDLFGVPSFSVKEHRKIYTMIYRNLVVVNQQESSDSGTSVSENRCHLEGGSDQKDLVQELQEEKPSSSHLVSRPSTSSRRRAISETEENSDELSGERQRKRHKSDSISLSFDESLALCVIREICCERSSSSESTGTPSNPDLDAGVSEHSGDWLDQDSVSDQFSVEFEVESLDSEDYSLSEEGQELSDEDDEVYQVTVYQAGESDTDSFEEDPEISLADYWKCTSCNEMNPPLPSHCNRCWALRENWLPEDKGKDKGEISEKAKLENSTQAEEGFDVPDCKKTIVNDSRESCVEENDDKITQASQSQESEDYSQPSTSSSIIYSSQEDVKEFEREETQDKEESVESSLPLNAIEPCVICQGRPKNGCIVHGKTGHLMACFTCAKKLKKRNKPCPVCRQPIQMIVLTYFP
CSC inhib: cancer stem cell inhibition | cancer stem cell-like cells viability, luminescence | inhibition, % at 7.5 µM | 300,000 tested, 1.1% active | AID 2717; in the data active = inhibition above about 75%; inconclusive = no clear call, values can overlap the other calls; tested in HMLE shEcad cells
SKKanGAS inh: inhibitors of SKKanGAS S. pyogenes growth in kanamycin (SK-promoter or general growth effect) | BacTiter-Glo, 6 h | inhibition, % at 7.5 µM | 300,000 tested, 1.3% active | AID 1662;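 active = mean replicate score, as percent of positive control median, at least 50; inconclusive = mean below 50 but one replicate at or above 50; inactive = mean and every replicate below 50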;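 also: strain carries kanamycin resistance gene driven by streptokinase promoter and grows in 40 µg/ml kanamycin; loss of luminescence reflects streptokinase promoter inhibition or plain growth inhibition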
T cruzi repl: blocks replication of Trypanosoma cruzi; T. cruzi beta-gal in NIH3T3, luminescence, 90 h; inhibition, % (concentration not given with the values); AID 1885; 300,000 tested, 1.4% active;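 active = mean inhibition across valid replicates above about 55%, limit read from the data; inconclusive = mean below that limit but half or more replicates reach it; inactive = mean below it, under half of replicates reach it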;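 also: signal also drops with host cell toxicity which is not excluded here; higher percent means less beta-gal luminescence so fewer parasites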
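compound dosing = single 50 nL compound addition per well in DMSO | material = NIH/3T3 host cells with β-galactosidase reporter T. cruzi | input = 5,000 host fibroblasts per well | timing = ≥90 h infection period, 3 h prior cell attachment | read-out basis = percent inhibition of parasite-derived β-gal signal | detection = GalScreen β-gal luminescence, detergent lysis, 60 min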
Mdm2 MdmX conf: confirmation of human Mdm2/MdmX interaction inhibitors. shares compounds with Mdm2 MdmX PPI. Mdm2-MdmX binding, luminescent assay. inhibition, % at 8 µM. 10,000 tested, 55% active. AID 489028; in the data active = inhibition above about 40%
FLuc counter: inhibits full-length luciferase, flagging false Mdm2/MdmX hits | SaOS-2 full-length luciferase counterscreen, luminescence | shares compounds with Mdm2 MdmX PPI | 6,200 tested, 77% active | AID 504607 | inhibition, % at 8 µM;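 active = mean inhibition at 8 µM reaching about 37%, which flags the compound as non-specific, limit read from the data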;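 also: p53-null SaOS-2 cells with luciferase driven by a doxycycline-inducible promoter; compound on cells about two nights before reading with doxycycline added after day one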
A number is an active result; i = inactive; ? = inconclusive; nt = not tested or not shown.

SMILES | Lmaj promast | Beta cell apopt | Mdm2 MdmX PPI | CSC inhib | SKKanGAS inh | T cruzi repl | Mdm2 MdmX conf | FLuc counter
CC(C)(C)OC(=O)N1CCCC1C(=O)NCCc1ccccc1 (centres undefined) | i | i | i | i | i | i | nt | nt
CCOC(=O)C(CC)(CC)C(=O)/C=C/c1ccc(Br)cc1 | 83 | i | 71 | nt | i | i | i | 66
CC(C)CN=C(NS(=O)(=O)c1ccccc1)C(Cl)(Cl)Cl | 90 | i | 88 | 147 | i | i | 81 | i
Cc1ccc(CNC(=O)C(c2ccccc2)c2ccccc2)cc1 | nt | i | i | i | i | i | nt | nt
Cc1cc(C(=O)COC(=O)C2=COCCO2)c(C)n1-c1ccc2c(c1)OCO2 | i | i | i | i | i | i | nt | nt
CC(=O)Nc1ccc(-c2nnn(CC(=O)Nc3ccc4c(c3)OCO4)n2)cc1Cl | i | i | i | i | i | i | nt | nt
CN1CCN(c2ccc([N+](=O)[O-])cc2C(=O)c2ccc(Br)cc2)CC1 | i | i | 54 | i | i | i | 59 | 60
O=S1(=O)c2ccc(Br)cc2N2CCC[C@H]2CN1Cc1ccccc1 | nt | nt | 51.8 | nt | nt | nt | 51.1 | 37.1
CC(C)(C)C(=O)NC(n1cnc2c(N3CCOCC3)ncnc21)C(Cl)(Cl)Cl (centres undefined) | i | i | i | i | i | i | nt | nt
O=C(Cc1ccccc1)NS(=O)(=O)c1ccc(N=NN2CCOCC2)cc1 | i | i | 87 | i | nt | i | i | nt
ClC1(Cl)CC1CSc1nnc(-c2ccncc2)o1 (centres undefined) | nt | i | i | i | i | i | nt | nt
COc1ccc2c(c1)C(=O)N1[C@H]3c4cc(Br)ccc4OC[C@@H]3[C@H](c3ccccc3)[C@]1(C)C(=O)N2 | nt | i | 64 | i | nt | nt | 63 | 37
C#CCOCCOCCOCCNc1nc(N2CCN(C(=O)CCCCCCCCCCNC(=O)[C@H](CCCCN)n3cc(C)nn3)CC2)nc(N2CCN(C(=O)CCCCCCCCCCNC(=O)[C@@H]([C@H](C)O)n3cc(C)nn3)CC2)n1 | nt | i | 78.3 | i | nt | nt | i | nt
Cc1c(C(=O)O)c2cc(O)ccc2n1-c1ccccc1 | i | i | i | i | i | i | nt | nt
Cc1ccc(NC(=S)NCCC(c2ccccc2)c2ccccc2)c(C)c1 | 65.8 | i | 61.4 | i | 65.8 | i | i | nt
Cc1cc(C)c(C(=O)N2CCCC(CNC(=O)C3(c4ccc(Cl)cc4)CC3)C2)c(=O)[nH]1 (centres undefined) | i | i | i | i | i | i | nt | nt
COc1ccc(CN2C(=O)/C(=C/c3ccncc3)SC2=S)cc1 | 68 | i | 75 | i | i | i | 76 | 39
Cc1ccc(-n2ncc(C(=O)Nc3cc(Cl)ccc3C)c2C2CCNCC2)cc1C | i | i | 66.2 | i | i | i | i | 71.7
CC(NC(=O)CCNC(=O)c1ccc(Br)cc1)c1ccc(-n2ccnc2)cc1 (centres undefined) | nt | i | i | i | i | i | nt | nt
CC1CCc2nc3ccccc3c(C(=O)OCC(=O)NC3CCS(=O)(=O)C3)c2C1 (centres undefined) | i | i | i | i | i | i | nt | nt
CCOc1ccccc1NC(=O)c1cc(SC)ccc1Cl | i | i | i | i | i | i | nt | nt
COc1cc(NC(=O)c2cnc(NCc3ccccc3)nc2C)cc(OC)c1OC | nt | i | i | i | i | i | nt | nt
COc1ccc(NC(=O)c2cc(C)nc3ccccc23)cc1S(=O)(=O)Nc1ccccc1Cl | i | i | i | i | i | i | nt | nt
CCC(CC)NC(=O)Cc1ccc(F)cc1 | i | i | i | i | i | i | nt | nt
COC(=O)[C@H](Cc1ccccc1)NC(=O)Cn1cnc2c(OCc3ccccc3)ncnc21 | nt | i | i | i | nt | nt | nt | nt
SMILES | Lmaj promast | Beta cell apopt | Mdm2 MdmX PPI | CSC inhib | SKKanGAS inh | T cruzi repl | Mdm2 MdmX conf | FLuc counter
O=C1C(Cl)=C(NCCN2CCCCC2)C(=O)c2ccccc21 | 99.3 | 112.2 | 98.9 | 107.5 | i | 67.2 | i | nt
N/C(=N\OC(=O)C12CC3CC(CC(C3)C1)C2)c1cccnc1 | i | i | 71.0 | i | i | i | i | nt
COc1ccc(NC(=O)Cn2nnc(-c3ccccc3NC(=O)c3ccco3)n2)cc1 | i | i | 55 | i | i | i | 56 | i
CN(c1ccccc1)S(=O)(=O)c1ccc(C(=O)Nc2nnc(C3=COCCO3)o2)cc1 | i | i | i | i | i | i | nt | nt
CC(=O)NC(c1ccccc1)c1cc(Cl)c2cccnc2c1O (centres undefined) | nt | 98 | 77 | 104 | 79 | ? | 64 | i
O=C(NC(NC(=S)Nc1c(Cl)cc(Cl)cc1Cl)C(Cl)(Cl)Cl)OCc1ccccc1 (centres undefined) | i | i | 86 | i | 86 | 74 | 57 | 56
CCO[C@@H]1OC(C(=O)NCc2nc3ccccc3[nH]2)=C[C@H](C(C)(C)C)[C@H]1CCCO | nt | i | 54 | i | i | i | 50 | 95
CCC(=O)Oc1ccc2ccccc2c1CNC(=O)c1ccccc1 | i | i | 55 | i | i | i | i | nt
CCn1cc(CN2CCCC(C(=O)Nc3cccc(-c4cc5ccccc5[nH]4)c3)C2)cn1 (centres undefined) | nt | i | i | i | i | i | nt | nt
O=C(COC(=O)c1ccccc1C(=O)c1ccc(Cl)c([N+](=O)[O-])c1)NC1CC1 | i | i | 100 | i | i | 63 | 96 | 52
CCOC(=O)C1CCCN(CC(=O)Nc2c(C(=O)OC)[nH]c3ccc(Br)cc23)C1 (centres undefined) | i | i | i | i | i | i | nt | nt
CC1CCN(C(=O)CN2C(=O)c3ccccc3S2(=O)=O)CC1 | i | nt | 54 | i | i | i | i | nt
COc1ccc(C(=O)c2cc([N+](=O)[O-])ccc2N2CCCC2)cc1 | i | i | 50 | i | i | i | 64 | 53
Cc1cc(C(=O)N2CC=C(c3ccccc3)CC2)c2ccccc2n1 | nt | i | 54.9 | i | i | i | 74.1 | 65.1
COC(=O)[C@H](Cc1ccccc1)NC(=O)N1CCN(c2ccccc2)CC1 | nt | i | i | i | i | i | nt | nt
O=C(CCNS(=O)(=O)c1ccccc1C(F)(F)F)NCCCc1ccccc1 | nt | nt | i | nt | nt | nt | nt | nt
O=C(NNC(=S)NCc1ccccc1)c1ccc(Br)cc1 | nt | i | i | i | i | i | nt | nt
O=S1(=O)C=C(Sc2nc3cc(Cl)ccc3o2)c2ccccc21 | 79.9 | i | 96.8 | i | ? | 65.0 | 96.0 | 51.2
Cc1cccc(OCCOCCN2CCNCC2)c1C | i | i | i | i | i | i | nt | nt
N#C/C(=C\C=C\c1ccccc1[N+](=O)[O-])C(=O)NCc1ccccc1 | nt | i | 97 | i | i | i | 66 | i
O=[N+]([O-])c1cc([N+](=O)[O-])c2cc3ccccc3nc2c1 | nt | i | 82 | 80 | i | i | i | nt
O=C(Nc1ccc2[nH]c(=O)[nH]c2c1)c1c(F)c(F)c(F)c(F)c1F | i | i | i | i | i | i | nt | nt
COc1ccccc1C(=O)N(CCC1CCCN1C)c1nc2ccccc2s1 (centres undefined) | 100 | i | 82 | i | i | i | 79 | 106
C=CCC[C@@H](Cc1ccc(F)cc1)C(=O)OC[C@H](Cc1c[nH]c2ccccc12)NC(=O)[C@H](CC=C)CC(=O)NCCO | nt | i | 54.3 | nt | nt | nt | i | nt
